H9c2 TAG inh = triacylglycerol accumulation inhibition | H9c2 cells, Nile Red lipid (TAG) fluorescence; cells loaded with 200 µM oleic acid | 230,000 compounds, 0.66% hits | inhibition, % at 12.5 µM;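 active = pattern-corrected inhibition of lipid staining of at least 50% with the nuclear-stain viability signal not falling by more than 50%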;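 note: 0% = DMSO wells and 100% = triacsin C control wells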
LANA-H2B inh = blocks KSHV LANA binding to histone H2A/H2B; Q9QR71; cell-free LANA-H2A/H2B peptide, fluorescence polarization; inhibition, % (concentration not given with the values); 320,000 compounds, 0.6% hits; AID 2629; in the data active = inhibition mostly above about 10%, no sharp cut-off; inactive = mostly below about 6.7%
Target sequence (Q9QR71 whole entry, looked up): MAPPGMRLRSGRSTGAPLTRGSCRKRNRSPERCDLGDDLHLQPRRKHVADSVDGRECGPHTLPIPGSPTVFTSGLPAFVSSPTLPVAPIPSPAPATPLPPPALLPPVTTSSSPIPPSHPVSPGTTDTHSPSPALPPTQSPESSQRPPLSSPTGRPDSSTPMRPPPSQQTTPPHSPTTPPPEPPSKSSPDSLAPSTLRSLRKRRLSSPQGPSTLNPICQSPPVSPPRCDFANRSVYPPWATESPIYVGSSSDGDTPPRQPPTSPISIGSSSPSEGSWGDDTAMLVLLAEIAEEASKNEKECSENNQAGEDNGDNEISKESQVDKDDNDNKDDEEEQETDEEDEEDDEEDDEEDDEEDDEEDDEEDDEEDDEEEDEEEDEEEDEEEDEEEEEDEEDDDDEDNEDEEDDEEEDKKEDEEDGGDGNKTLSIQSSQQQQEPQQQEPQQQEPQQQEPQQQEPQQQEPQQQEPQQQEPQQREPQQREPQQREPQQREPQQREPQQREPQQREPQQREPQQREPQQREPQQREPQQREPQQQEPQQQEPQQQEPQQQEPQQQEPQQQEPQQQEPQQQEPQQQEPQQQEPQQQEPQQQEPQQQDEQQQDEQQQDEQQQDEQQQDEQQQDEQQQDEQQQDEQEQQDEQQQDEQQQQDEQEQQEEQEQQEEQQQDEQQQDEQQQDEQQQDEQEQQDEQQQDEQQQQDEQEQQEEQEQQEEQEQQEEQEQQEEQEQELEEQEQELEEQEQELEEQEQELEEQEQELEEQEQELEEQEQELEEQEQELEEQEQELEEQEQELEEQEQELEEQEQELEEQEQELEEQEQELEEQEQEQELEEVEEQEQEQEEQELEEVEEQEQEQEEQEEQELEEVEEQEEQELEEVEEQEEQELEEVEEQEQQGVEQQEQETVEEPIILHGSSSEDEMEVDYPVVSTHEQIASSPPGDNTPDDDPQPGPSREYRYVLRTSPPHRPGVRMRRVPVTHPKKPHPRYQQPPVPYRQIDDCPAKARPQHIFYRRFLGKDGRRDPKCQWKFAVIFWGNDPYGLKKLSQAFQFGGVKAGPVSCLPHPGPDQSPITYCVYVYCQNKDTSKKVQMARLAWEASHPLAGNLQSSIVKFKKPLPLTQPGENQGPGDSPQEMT
GSK3A inh = human GSK-3 alpha kinase inhibition. inhibition, % at 10 µM. 320,000 compounds, 0.1% hits. AID 2650. ADP-Glo luminescence, 60 min;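 active = more than half of replicates show inhibition above 20%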;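 note: GST-tagged GSK-3 alpha with peptide substrate and 25 µM ATP; 0% = DMSO neutral wells and 100% = GW8510 positive control wells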
STK33 kinase inh = inhibitors of human STK33 kinase; purified STK33, MBP phosphorylation, ADP-Glo luminescence; inhibition, % at 10 µM; 320,000 compounds, 0.073% hits;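 active = inhibition at or above 25%, using the most active replicate where run in duplicate; inactive = inhibition below 25%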
Hep lipid drop = hepatic lipid droplet formation modulation | 240,000 compounds, 0.4% hits | AML12 mouse hepatocytes, oleate lipid droplets, BODIPY imaging | inhibition, % at 6.5 µM | AID 1656;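 active = lipid droplet intensity inhibited by at least 50%, with more than 500 cells counted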
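Material: mouse AML12 hepatocyte cell line, fixed after treatment; Timing: compound with oleate, overnight; Technique: high-content imaging of BODIPY-stained droplets and DAPI nuclei; Probe or stimulus: oleate, 100 µM final; Dosing: compound at 6.5 µM only.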
GSK3beta inhib = blocks human GSK3beta kinase activity; 300,000 compounds, 0.038% hits; activity score (negative = inhibition), % at 10 µM; P49841; GST-GSK3beta kinase, ADP-Glo luminescence, 60 min; hits give low values; AID 2097;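 active = more than half of replicate wells score below -50%, meaning over 50% inhibition versus plate controls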;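 note: 0% = median DMSO wells and -100% = median GW8510 positive control wells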
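Assay system: GST-tagged human GSK3beta kinase, cell-free; Input: 1.6 ng GSK3beta; Medium: Tris/MgCl2 kinase buffer; Timing: 60 min enzyme reaction, room temperature; Signal: ADP-Glo luminescence quantifying ADP generated by kinase; Evaluation: score relative to plate controls; Benchmarks: DMSO neutral wells and GW8510 at 20 µM as positive.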
TAG conf = confirmation of triacylglycerol accumulation inhibitors. inhibition, % at 12.5 µM. H9c2 lipid accumulation, Nile Red fluorescence; cells loaded with 200 µM oleic acid. shares compounds with H9c2 TAG inh. 990 compounds, 71% hits. AID 651629;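 active = mean inhibition across replicates of 40% or more; inactive = mean inhibition below 40%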;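 note: plate controls were DMSO only wells for no effect and Triacsin C treated wells for full effect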
The depositor's hits bear a star; nt = not tested or not shown. Only some compounds are listed: those with a hit (about 1.3% of all), similar ones and a draw of the others.

SMILES	H9c2 TAG inh	LANA-H2B inh	GSK3A inh	STK33 kinase inh	Hep lipid drop	GSK3beta inhib	TAG conf
O=C(Nc1sc2c(c1-c1nc3ccccc3[nH]1)CCCC2)C1CCCC1	58*	-4	-2	-2	nt	-2	60*
COc1ccc(-n2cnc3scc(-c4ccc(OC)c(OC)c4)c3c2=O)cc1	nt	1	0	-1	-24	0	nt
CCOc1cc(N2CCOCC2)c(OCC)cc1NC(=O)CC12CC3CC(CC(C3)C1)C2	74*	-1	-1	1	-1	-2	47*
CCCCCc1cc(=O)oc2c(C(CCN3CCN(c4ccccc4)CC3)c3ccc4c(c3)OCO4)c(OC)cc(OC)c12 (centres undefined)	65*	1	1	-1	1	-21	74*
COc1ccc(C)cc1-n1cnnn1	-3	5	1	-1	-5	8	nt
CCN(CC)CCOC(=O)C1(c2ccc(OC)c(OC)c2)CCCC1	nt	-2	-1	0	nt	-5	nt
CCCn1c(C(C)Nc2nc(-c3ccc(Cl)c([N+](=O)[O-])c3)cs2)nc2ccccc21 (centres undefined)	nt	-1	-5	-1	nt	-2	nt
CNC(=O)c1ccc(-c2sc3nc(N4CCOCC4)c4c(c3c2N)CC(C)(C)OC4)o1	52*	3	-5	-1	nt	1	67*
CCO[C@@H]1OC(C(=O)N2CCN(Cc3ccccc3)CC2)=C[C@H](c2ccc(C(F)(F)F)cc2)[C@H]1CCCO	53*	-2	-1	-1	-9	-4	52*
COc1cc2c3c(cccc3c1)C(=O)N(CCN1CCCC1)C2=O	117*	nt	nt	nt	nt	nt	109*
O=C(c1cnn2c1NC(c1ccc(Br)cc1)CC2C(F)(F)F)N1CCN(C23CC4CC(CC(C4)C2)C3)CC1 (centres undefined)	54*	4	-1	-2	10	4	55*
CCOC(=O)NCc1ccc(S(=O)(=O)Nc2ccc(C)cc2)cc1	-5	-8	-1	-2	-5	3	nt
C#CCN(C[C@@H]1[C@@H](OC(=O)NCc2ccco2)[C@@H](OC(=O)NCc2ccco2)CN(C(=O)OC(C)C)N1C(=O)OC(C)C)S(=O)(=O)c1ccc(C)cc1	55*	nt	nt	nt	nt	nt	62*
COc1ccc(Nc2nc3cc(-c4sccc4C)sc3c(=O)n2C)cc1OC	57*	nt	nt	nt	nt	nt	71*
O=C(Nc1nccs1)c1ccc(Br)o1	nt	3	2	1	-1	-5	nt
COc1ccccc1C(=O)Nc1ccc2[nH]ncc2c1	nt	7	6	1	6	0	nt
N#C/C(=C\C1=C(N2CCOCC2)C(=C\c2ccc(Cl)cc2)/CC1)C(=O)Nc1ccccc1F	nt	0	-1	1	26	3	nt
COc1ccc(N2CC(C(=O)Nc3nnc(SCC(=O)N4CCOCC4)s3)CC2=O)cc1 (centres undefined)	-1	0	-2	0	5	3	nt
COc1ccc(S(=O)(=O)N2CCN(C(=O)[C@@H]3CCCN3C(=O)c3cccs3)CC2)cc1	2	nt	nt	nt	nt	nt	nt
COc1ccc(-c2ccc(=O)n(Cc3c(F)cccc3Cl)n2)cc1	nt	1	-1	-2	nt	-4	nt
COC(=O)C1=C(C)N(Cc2ccccc2)C(=NCc2ccccc2)N[C@H]1c1ccccc1	105*	1	5	2	nt	nt	53*
CCN(Cc1ccccc1)C(=O)CCNS(=O)(=O)c1cc(Br)cnc1N	nt	1	-2	0	-18	1	nt
O=C(N/N=C/c1cn(-c2ccccc2)nc1-c1cc2ccccc2o1)c1c[nH]c2ccccc12	59*	-5	0	-2	52*	5	60*
CCCC#Cc1cnc2c(c1)C(=O)N([C@H](C)CO)C[C@@H](C)[C@@H](CN(C)C(=O)Nc1cccc(F)c1)O2	13	nt	nt	nt	nt	nt	nt
COc1ccc(CCn2c(-n3nc(C)cc3C)nc3c2c(=O)[nH]c(=O)n3C)cc1	54*	-2	-2	-2	nt	0	62*
SMILES	H9c2 TAG inh	LANA-H2B inh	GSK3A inh	STK33 kinase inh	Hep lipid drop	GSK3beta inhib	TAG conf
O=C(CSc1cccc2cccnc12)Nc1cc(C(=O)O)cc(C(=O)O)c1	52*	7	-1	-5	2	-2	19
O=C1CSC(=S)N1N=Cc1cccc(OCc2ccccc2)c1	11	nt	nt	nt	nt	nt	nt
CN(CC(=O)Nc1ccc(F)cc1)C(=O)COC(=O)Cc1c(F)cccc1Cl	-16	-3	0	0	nt	0	nt
Cc1cccc(-c2ccc3[nH]c4c(c3c2)CCN2C[C@@H]([C@H](C)OC(=O)Nc3ccccc3C)[C@@H](N(C)C(=O)Nc3ccccc3C)C[C@@H]42)c1	54*	nt	nt	nt	nt	nt	66*
CN(C)c1ccnc(-n2cccc2/C=N/OCc2ccccc2)c1C#N	-12	3	-2	0	-9	-4	nt
O=C(CSc1nc(-c2ccco2)cc(C(F)(F)F)n1)Nc1ccc2c(c1)CCC2	52*	1	-4	-1	-1	2	25
O=C(CSc1nc2ccc(Nc3nc(N4CCOCC4)nc(N4CCOCC4)n3)cc2s1)Nc1ccccc1Cl	62*	-1	-1	0	7	-1	67*
CC(=O)c1cccc(NC(=O)N2CCC(C(=O)c3ccc(F)cc3)CC2)c1	nt	-3	-2	-1	2	-2	nt
CCCCCc1cc(=O)oc2c(C(CCN(CC)CC)c3ccc(OC)cc3)c(OC)cc(OC)c12 (centres undefined)	73*	-1	11	1	3	2	68*
COc1ccc(-c2noc(-c3ccccc3C(=O)Nc3cccnc3)n2)cc1	57*	-2	-1	-2	28	1	33
CCCc1cc(C(=O)N/N=C/c2ccc(CC)s2)c2ccccc2n1	56*	3	-4	1	nt	1	61*
CCOC(=O)C(=O)N(C)c1c(CC)nc2c(OCCC3CCCCC3)cccn12	119*	nt	nt	nt	nt	nt	7
O=C1c2ccccc2C2=Nc3ccccc3SC(c3ccc(Cl)cc3)C12 (centres undefined)	nt	0	-2	-4	49	-18	nt
S=C(N/N=C/c1cccs1)NC1CC2CCC1C2 (centres undefined)	54*	-6	-3	1	3	2	56*
C=CCc1cc(Cl)ccc1OCCOCCNC(C)(C)C	nt	3	-2	-1	-17	-3	nt
CCOc1ccc(COC(=O)C2CC(=O)N(CCc3ccccc3)C2)cc1OC (centres undefined)	8	0	11	-2	nt	nt	nt
Cc1c(Cl)cccc1NC(=O)COC(=O)c1c2c(nc3ccccc13)CCN(Cc1ccccc1)C2	nt	-7	-3	-2	-13	-4	nt
